Source: ChEMBL document CHEMBL3992503, “Developing piperlongumine-directed glutathione S-transferase inhibitors by an electrophilicity-based strategy” (Eur J Med Chem, 2017)
Active and inactive are the calls of the source. The rule behind the calls is not given here.

How the values were obtained:
[1] = Noncompetitive inhibition of equine liver GST using fixed GSH substrate concentration and varying levels of CDNB preincubated with GSH for 30 mins followed by CDNB addition measured for 3 mins by Lineweaver-Burk plot analysis; parameters: species or system Equus caballus
Procedure, shortened: (§1)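 Equine liver GST in 100 mM potassium phosphate pH 6.5 with inhibitor at 0, 12.5, 25 or 50 (unit unclear). Varied substrate at 0.1–1 mM, other substrate fixed at 1 mM: GSH varied for line 1, CDNB for line 10. Preincubated 30 min at 37 °C, started with CDNB, A340 read for 3 min at 25 °C. Mean of triplicates on Lineweaver-Burk plots; Ki from intercept (CDNB) or slope (GSH) replots.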

[2] = Electrophilicity of the compound assessed as second-oder rate constant for reaction with cysteamine under pseudo-first-oder condition at 40 uM by spectrophotometric method
Procedure, shortened: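 Compound fixed at 40 (unit unclear) with cysteamine 0.67–9 mM in 100 mM Tris-HCl pH 7.4 containing 2 mM EDTA–ethanol (v/v 2/1), 25 °C, pseudo-first-order conditions. Decay of compound followed spectrophotometrically at its absorbance maximum; second-order constant k2 derived from these runs.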

[3] = Inhibition of equine liver GST assessed as decrease in conjugation of CDNB to GSH preincubated with GSH for 30 mins followed by CDNB addition measured for 3 mins; parameters: species or system Equus caballus
Procedure, shortened: (§2)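 CDNB–GSH conjugation by equine liver GST in 100 mM potassium phosphate pH 6.5 with 1 mM GSH. Enzyme and inhibitor preincubated 30 min at 37 °C. Reaction started with 1 mM CDNB (final) and followed at 340 nm for 3 min at 25 °C. Single-point inhibition at 100 (unit unclear); IC50 from sigmoidal fit of inhibition versus concentration.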

A549 [4] = test: Inhibition of GST in human A549 cells at 25 uM after 1.5 hrs in presence of DTT by DNs-CV probe based fluorescence microscopic method
[5] = molecular target: T1, Glutathione S-transferase Mu 1 (Homo sapiens) (UniProt P09488); test: Inhibition of GSTM1 in human A549 cells assessed as potentiation of cisplatin-induced cytotoxicity at 5 uM preincubated for 2 hrs followed by cisplatin addition measured after 48 hrs in presence of DTT by MTT assay; assay type: cell-based
T1 sequence (whole entry): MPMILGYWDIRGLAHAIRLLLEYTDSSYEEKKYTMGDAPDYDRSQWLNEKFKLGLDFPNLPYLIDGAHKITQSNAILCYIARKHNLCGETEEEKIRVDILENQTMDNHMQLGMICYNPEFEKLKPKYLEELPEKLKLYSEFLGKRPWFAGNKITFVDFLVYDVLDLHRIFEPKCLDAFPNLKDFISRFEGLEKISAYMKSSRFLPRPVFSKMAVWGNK
Procedure, shortened: (§3)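 A549 cells seeded at 3 × 10⁴ cells/mL and cultured 24 h. For line 6, DTT pretreatment (250, unit unclear) for 1 h. Compound added for 2 h, then cisplatin at 2.5, 5, 10 and 20 (unit unclear) for 48 h. MTT for 4 h at 37 °C in the dark, DMSO solubilisation, OD read at 570 nm.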

[6] = molecular target: T1, Glutathione S-transferase Mu 1 (Homo sapiens); test: Inhibition of GSTM1 in human A549 cells assessed as potentiation of cisplatin-induced cytotoxicity by measuring combination index at 5 uM preincubated for 2 hrs followed by cisplatin addition measured after 48 hrs by MTT assay; assay type: cell-based
[7] = Competitive inhibition of equine liver GST using varying levels of substrate GSH and fixed CDNB concentration preincubated with GSH for 30 mins followed by CDNB addition measured for 3 mins by Lineweaver-Burk plot analysis; parameters: species or system Equus caballus; procedure, shortened: as §1
Equus caballus = species: Equus caballus; test: Inhibition of equine liver GST assessed as decrease in conjugation of CDNB to GSH at 100 uM preincubated with GSH for 30 mins followed by CDNB addition measured for 3 mins relative to control; procedure, shortened: as §2
[8] = molecular target: T1, Glutathione S-transferase Mu 1 (Homo sapiens); test: Inhibition of GSTM1 in human A549 cells assessed as potentiation of cisplatin-induced cytotoxicity at 5 uM preincubated for 2 hrs followed by cisplatin addition measured after 48 hrs by MTT assay; assay type: cell-based; procedure, shortened: as §3
A549 [9] = test: Inhibition of GST in human A549 cells at 25 uM after 1.5 hrs by DNs-CV probe based fluorescence microscopic method

Ki [1] [µM]	IC50 [3] [µM]	Ki [7] [µM]	inhibition (Equus caballus) [%]	Structure (SMILES)	K [2] [M⁻¹ s⁻¹]	inhibition (A549 [4])	inhibition [5]	CI [6]	inhibition [8]	inhibition (A549 [9])
24.7	5.6	7.8	74.7	O=C(/C=C/c1ccc(C(F)(F)F)cc1)N1CCC=C(Cl)C1=O	2.64	inactive	inactive	< 1	Active	Active
–	41.6	–	55.5	O=C1C=CCCN1C(=O)/C=C/c1ccc(C(F)(F)F)cc1	1.35	–	–	–	–	–
–	> 100	–	15.4	COc1cc(/C=C/C(=O)N2CCCCC2=O)cc(OC)c1OC	0.35	–	–	–	–	–
–	> 100	–	30.7	COc1cc(/C=C/C(=O)N2CCC=CC2=O)cc(OC)c1OC [PIPLARTINE]	0.46	–	–	–	–	inactive
–	> 100	–	8.2	C/C=C/C(=O)N1CCC=CC1=O	1.21	–	–	–	–	–
–	50.1	–	53	O=C1C=CCCN1C(=O)/C=C/c1cccc(C(F)(F)F)c1	1.13	–	–	–	–	–
–	> 100	–	31.5	O=C1C=CCCN1C(=O)/C=C/c1ccccc1C(F)(F)F	0.39	–	–	–	–	–
–	> 100	–	50.5	COc1cc(/C=C/C(=O)C2CCC=CC2=O)cc(OC)c1OC (stereo not drawn)	1.15	–	–	–	–	–
–	> 100	–	40.3	O=C(/C=C/c1ccccc1C(F)(F)F)N1CCC=C(Cl)C1=O	0.67	–	–	–	–	–
–	10.5	–	71	O=C(/C=C/c1cccc(C(F)(F)F)c1)N1CCC=C(Cl)C1=O	2.53	–	–	–	–	–
–	> 100	–	0	COc1cc(CCC(=O)N2CCCCC2=O)cc(OC)c1OC [TETRAHYDROPIPLARTINE]	–	–	–	–	–	–
–	> 100	–	30.8	COc1cc(/C=C/C(=O)N2CCC=C(Cl)C2=O)cc(OC)c1OC	0.99	–	–	–	–	–
